Measurements: ChEMBL document CHEMBL4715768, “Conjugation of N-acylhydrazone and 1,2,4-oxadiazole leads to the identification of active antimalarial agents” (Bioorg Med Chem, 2016)
Calls of active or inactive are those of the source. No cut-off for these calls is given here.

Key:
Plasmodium falciparum [1] = experiment: (§1) Antimalarial activity against chloroquine-resistant blood stage Plasmodium falciparum W2 infected in human erythrocytes assessed as parasite growth inhibition at 10 ug/ml incubated for 24 hrs followed by [3H]-hypoxanthine addition and further incubated for 24 hrs followed by cooling and measured after 24 hrs by beta radiation counter analysis relative to control; type: functional; details: W2, Erythrocyte, time 72 hrs
Summary of the method: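 P. falciparum W2 grown in human O+ erythrocytes in RPMI 1640 with 10% human plasma, at 1% parasitemia and 2.5% hematocrit. Compounds diluted with 4% DMSO and medium, tested in triplicate. [3H]-hypoxanthine incorporation read; inhibition calculated against untreated parasites.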

[2] = Selectivity index, ratio of CC50 for human HepG2 cells assessed as cell growth inhibition measured after 72 hrs by alamar blue assay to IC50 for chloroquine-resistant blood stage Plasmodium falciparum W2 infected in human erythrocytes assessed as parasite growth inhibition incubated for 24 hrs followed by [3H]-hypoxanthine addition and further incubated for 24 hrs followed by cooling and measured after 24 hrs by beta radiation counter analysis; type: toxicity, cell-based; details: read-out: Ratio CC50/IC50
[3] = Cytotoxicity against human HepG2 cells assessed as reduction in cell growth measured after 72 hrs by alamar blue assay; type: cell-based
Summary of the method: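 HepG2 cells in phenol red-free RPMI-1640 with 10% FBS were seeded at 10⁴ cells/well. After 24 h they were exposed to five concentrations in triplicate for 72 h at 37 °C, 5% CO₂. AlamarBlue (20%) was added for 24 h, and absorbance was read at 570/600 nm. CC50 came from non-linear regression, two independent experiments. Gentian violet served as the cytotoxic control.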

Plasmodium falciparum [4] = experiment: as §1, with “inhibition” for “inhibition at 10 ug/ml”, “analysis” for “analysis relative to control”; type: functional, organism-based; details: W2, Erythrocyte
Summary of the method: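 W2 P. falciparum cultured in O+ human erythrocytes in RPMI 1640 plus 10% human plasma, at 1% parasitemia and 2.5% hematocrit. At least five compound concentrations, each in triplicate. Growth measured as [3H]-hypoxanthine uptake relative to untreated parasites. IC50 derived from two independent experiments.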

Plasmodium berghei [5] = experiment: Antimalarial activity against Plasmodium berghei NK65 infected in Swiss mouse assessed as increase in mouse survival at 50 mg/kg, po qd administered via gavage for 4 consecutive days and […] relative to control; type: functional
Summary of the method: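 Swiss mice, 4–6 weeks, n=5 per group, infected i.p. with 10⁶ P. berghei NK65-infected red cells. Treated once daily for 4 consecutive days starting 1 h post-infection, dosed by oral gavage in 20% DMSO. Vehicle controls received DMSO in saline. Survival followed up to 30 days; Mantel-Cox test. One experiment of two replicates.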

Plasmodium berghei [6] = experiment: Antimalarial activity against Plasmodium berghei NK65 infected in Swiss mouse assessed as decrease in parasitemia at 50 mg/kg, po qd administered via gavage for 4 consecutive days and measured up to 8 days by optical microscopy analysis; type: functional, organism-based; details: time day <=8
Summary of the method: (§2)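 Adult Swiss mice (4-6 weeks, n=5/group) inoculated i.p. with 10⁶ P. berghei NK65-infected red cells. Dosing began 1 h post-infection, once daily for 4 consecutive days by oral gavage or i.p. Vehicle was DMSO 20% in saline. Tail blood smears were taken on days 4–8, methanol-fixed, panoptic-stained and read by light microscopy. Inhibition = [(C−T)/C]×100 versus vehicle controls. Means ± SEM.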

Hemozoin [7] = experiment: Inhibition of beta-hematin formation measured after 24 hrs by spectrophotometry analysis
Summary of the method: (§3)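 Haemin (0.5 mg/mL in 0.2 M NaOH) was mixed with 3 M sodium acetate, 17.4 M acetic acid and compound, tested at up to 2.5 mM. Incubation was 24 h at 37 °C. Pellets were washed with DMSO twice and water, dissolved in 0.1 M NaOH, and read at 405 nm. Inhibition was taken against a no-compound control, at least twice in triplicate. Chloroquine was the positive control. CQ index = IC50 CQ / IC50 compound.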

[8] = Hemolytic activity in human erythrocytes measured after 1 hr by microtiter plate method; type: ADME, cell-based, Erythrocyte; details: read-out: CC50
Summary of the method: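 Fresh human O⁺ erythrocytes were washed three times in PBS and used at 1% hematocrit. Compounds dissolved in PBS were added in triplicate and incubated 1 h; saponin 1% v/v served as the full-lysis control. After centrifugation, haemoglobin released into the supernatant was read at 540 nm and hemolysis CC50 derived.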

Plasmodium berghei [9] = experiment: Antimalarial activity against Plasmodium berghei NK65 infected in Swiss mouse assessed as increase in mouse survival at 100 mg/kg, po qd administered via gavage for 4 consecutive days and […] relative to control; type: functional, organism-based
Summary of the method: (§4)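 Swiss mice (n=5/group) infected i.p. with 10⁶ P. berghei NK65 red cells, then treated 1 h later, once daily for 4 days, orally by gavage or i.p. Vehicle was DMSO in saline. Survival was followed to 30 days post-infection and compared with vehicle by Mantel-Cox test. One experiment of two replicates.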

Plasmodium berghei [10] = experiment: Antimalarial activity against Plasmodium berghei NK65 infected in Swiss mouse assessed as decrease in parasitemia at 100 mg/kg, ip qd administered via gavage for 4 consecutive days and measured up to 8 days by optical microscopy analysis; type: functional, organism-based; details: time day <=8; summary of the method: as §2
Hemozoin [11] = experiment: Potency index, ratio of chloroquine IC50 to test compound IC50 for inhibition of beta-hematin formation measured after 24 hrs by spectrophotometry analysis; summary of the method: as §3
Plasmodium berghei [12] = experiment: Antimalarial activity against Plasmodium berghei NK65 infected in Swiss mouse assessed as decrease in parasitemia at 100 mg/kg, po qd administered via gavage for 4 consecutive days and measured up to 8 days by optical microscopy analysis; type: functional, organism-based; details: time day <=8; summary of the method: as §2
Plasmodium berghei [13] = experiment: Antimalarial activity against Plasmodium berghei NK65 infected in Swiss mouse assessed as decrease in parasitemia at 25 to 50 mg/kg, ip qd administered via gavage for 4 consecutive days and measured up to 8 days by optical microscopy analysis; type: functional, organism-based; details: dose 25-50 mg/kg, time day <=8; summary of the method: as §2
Plasmodium berghei [14] = experiment: Antimalarial activity against Plasmodium berghei NK65 infected in Swiss mouse assessed as effect on mouse survival at 25 to 50 mg/kg, ip qd administered via gavage for 4 consecutive days and […] by optical microscopy analysis; type: functional, organism-based; details: dose 25-50 mg/kg; summary of the method: as §4

O=C(N/N=C/c1ccc2c(c1)OCO2)c1nc(-c2ccccc2)no1
inhibition at 10 µg/mL (Plasmodium falciparum [1]): 27.5%

O[C@@H](c1cc(C(F)(F)F)nc2c(C(F)(F)F)cccc12)[C@H]1CCCCN1 [(S,R)-MEFLOQUINE]
selectivity ratio at 72 h [2]: 295
inhibition at 10 µg/mL (Plasmodium falciparum [1]): 100%
CC50 at 72 h [3]: 11.8 µM
IC50 (Plasmodium falciparum [4]): 0.04 µM

O=C(N/N=C/C=C/c1ccccc1)c1nc(-c2ccc(Br)cc2)no1
inhibition at 10 µg/mL (Plasmodium falciparum [1]): 58.8%

CCN(CC)CCCC(C)Nc1ccnc2cc(Cl)ccc12 (stereo unspecified) [CHLOROQUINE]
Activity (Plasmodium berghei [5]): 100%
Activity (Plasmodium berghei [6]): Active
IC50 (Hemozoin [7]): 800 µM
HC50 at 1 h [8]: > 100 µg/mL

COc1ccc(-c2noc(C(=O)N/N=C/c3ccc4c(c3)OCO4)n2)cc1
inhibition at 10 µg/mL (Plasmodium falciparum [1]): 27.5%

COc1cc(/C=N/NC(=O)c2nc(-c3ccccc3)no2)ccc1O
inhibition at 10 µg/mL (Plasmodium falciparum [1]): 55.4%

O=C(N/N=C/C=C/c1ccccc1)c1nc(-c2ccc([N+](=O)[O-])cc2)no1
inhibition at 10 µg/mL (Plasmodium falciparum [1]): 25.7%

COc1ccc(-c2noc(C(=O)N/N=C/c3ccc(O)c(OC)c3)n2)cc1
inhibition at 10 µg/mL (Plasmodium falciparum [1]): 42.2%

COc1cc(/C=N/NC(=O)c2nc(-c3ccc(C)cc3)no2)ccc1O
selectivity ratio at 72 h [2]: 388
Activity (Plasmodium berghei [9]): inactive
inhibition at 10 µg/mL (Plasmodium falciparum [1]): 61.1%
Activity (Plasmodium berghei [10]): inactive
Ratio IC50 (Hemozoin [11]): 1.3
CC50 at 72 h [3]: 46.6 µM
IC50 (Plasmodium falciparum [4]): 0.12 µM
IC50 (Hemozoin [7]): 600 µM
Activity (Plasmodium berghei [12]): inactive
HC50 at 1 h [8]: > 100 µg/mL

O=C(N/N=C/c1ccc2c(c1)OCO2)c1nc(-c2ccc(F)cc2)no1
inhibition at 10 µg/mL (Plasmodium falciparum [1]): 31.6%

COc1cc(/C=N/NC(=O)c2nc(-c3ccc(Br)cc3)no2)ccc1O
selectivity ratio at 72 h [2]: 241
Activity (Plasmodium berghei [9]): inactive
inhibition at 10 µg/mL (Plasmodium falciparum [1]): 71.1%
Activity (Plasmodium berghei [10]): inactive
Ratio IC50 (Hemozoin [11]): 0.8
CC50 at 72 h [3]: 16.9 µM
IC50 (Plasmodium falciparum [4]): 0.07 µM
IC50 (Hemozoin [7]): 900 µM
Activity (Plasmodium berghei [12]): inactive
HC50 at 1 h [8]: 33 µg/mL

COc1cc(/C=N/NC(=O)c2nc(-c3ccc([N+](=O)[O-])cc3)no2)ccc1O
selectivity ratio at 72 h [2]: 74
Activity (Plasmodium berghei [13]): Active
inhibition at 10 µg/mL (Plasmodium falciparum [1]): 68.7%
Activity (Plasmodium berghei [14]): inactive
CC50 at 72 h [3]: 14.8 µM
IC50 (Plasmodium falciparum [4]): 0.2 µM
IC50 (Hemozoin [7]): > 2000 µM
HC50 at 1 h [8]: > 100 µg/mL

O=C(N/N=C/c1ccc2c(c1)OCO2)c1nc(-c2ccc(Br)cc2)no1
inhibition at 10 µg/mL (Plasmodium falciparum [1]): 45.3%

COc1cc(/C=N/NC(=O)c2nc(-c3ccc(Cl)cc3)no2)ccc1O
inhibition at 10 µg/mL (Plasmodium falciparum [1]): 37%

O=C(N/N=C/C=C/c1ccccc1)c1nc(-c2ccc(Cl)cc2)no1
inhibition at 10 µg/mL (Plasmodium falciparum [1]): 28.8%

O=C(N/N=C/C=C/c1ccccc1)c1nc(-c2ccc(O)cc2)no1
inhibition at 10 µg/mL (Plasmodium falciparum [1]): 39.1%

O=C(N/N=C/C=C/c1ccccc1)c1nc(-c2ccc(F)cc2)no1
inhibition at 10 µg/mL (Plasmodium falciparum [1]): 34.3%

O=C(N/N=C/c1ccc2c(c1)OCO2)c1nc(-c2ccc(O)cc2)no1
inhibition at 10 µg/mL (Plasmodium falciparum [1]): 71.9%
Ratio IC50 (Hemozoin [11]): 1
CC50 at 72 h [3]: > 200 µM
IC50 (Plasmodium falciparum [4]): 1.5 µM
IC50 (Hemozoin [7]): 800 µM
HC50 at 1 h [8]: > 100 µg/mL

COc1cc(/C=N/NC(=O)c2nc(-c3ccc(O)cc3)no2)ccc1O
inhibition at 10 µg/mL (Plasmodium falciparum [1]): 58.8%
CC50 at 72 h [3]: > 200 µM
IC50 (Plasmodium falciparum [4]): 1.9 µM
IC50 (Hemozoin [7]): > 2000 µM
HC50 at 1 h [8]: > 100 µg/mL

Cc1ccc(-c2noc(C(=O)N/N=C/c3ccc4c(c3)OCO4)n2)cc1
inhibition at 10 µg/mL (Plasmodium falciparum [1]): 21.9%

O=C(N/N=C/c1ccc2c(c1)OCO2)c1nc(-c2ccc(Cl)cc2)no1
inhibition at 10 µg/mL (Plasmodium falciparum [1]): 53%

Cc1ccc(-c2noc(C(=O)N/N=C/C=C/c3ccccc3)n2)cc1
inhibition at 10 µg/mL (Plasmodium falciparum [1]): 52.7%

COc1ccc(-c2noc(C(=O)N/N=C/C=C/c3ccccc3)n2)cc1
inhibition at 10 µg/mL (Plasmodium falciparum [1]): 26.1%

O=C(N/N=C/c1ccc2c(c1)OCO2)c1nc(-c2ccc([N+](=O)[O-])cc2)no1
inhibition at 10 µg/mL (Plasmodium falciparum [1]): 33.9%

O=C(N/N=C/C=C/c1ccccc1)c1nc(-c2ccccc2)no1
inhibition at 10 µg/mL (Plasmodium falciparum [1]): 51%

COc1cc(/C=N/NC(=O)c2nc(-c3ccc(F)cc3)no2)ccc1O
inhibition at 10 µg/mL (Plasmodium falciparum [1]): 24.7%
